# Screening results (PubChem)
# SR-BI DiI-HDL act: activators of SR-BI mediated DiI-HDL uptake, primary screen, ldlA[mSR-BI] CHO cells, DiI fluorescence. 3 h; 100 = double the neutral-control signal. activation, % at 12.5 µM. actives 0.096% (n = 320,000);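 active = mean replicate activation of at least 60% and every replicate at or above 60%; inconclusive = mean or all-replicate condition met, but not both; inactive = mean below 60% and not all replicates reaching 60%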;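 note: 0% = median plate neutral-control signal and 100% = twice that signal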
#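 System: CHO ldlA[mSR-BI] cells / Medium: HEPES-buffered (25 mM, pH 7.4) F12 plus 0.5% BSA / Probe or stimulus: labelled HDL, 10 µg/mL / Doses: single compound concentration, delivered by pin transfer / Schedule: 3 h, 37 °C / Measured by: DiI fluorescence, bottom read / Measure: cell-associated DiI fluorescence as measure of HDL uptake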
# AHR activator: AHR activators, primary screen, cell-based, luminescence, luciferase reporter, human; actives 2.5% (n = 320,000); Aryl hydrocarbon receptor (Homo sapiens), P35869; AID 2796, 2010; activation, % at 5 µM; AHR-responsive luciferase reporter cells; in the data active = activation above about 47%;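 note: 0% = vehicle wells and 100% = reference agonist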
# Target sequence (P35869 whole entry, looked up): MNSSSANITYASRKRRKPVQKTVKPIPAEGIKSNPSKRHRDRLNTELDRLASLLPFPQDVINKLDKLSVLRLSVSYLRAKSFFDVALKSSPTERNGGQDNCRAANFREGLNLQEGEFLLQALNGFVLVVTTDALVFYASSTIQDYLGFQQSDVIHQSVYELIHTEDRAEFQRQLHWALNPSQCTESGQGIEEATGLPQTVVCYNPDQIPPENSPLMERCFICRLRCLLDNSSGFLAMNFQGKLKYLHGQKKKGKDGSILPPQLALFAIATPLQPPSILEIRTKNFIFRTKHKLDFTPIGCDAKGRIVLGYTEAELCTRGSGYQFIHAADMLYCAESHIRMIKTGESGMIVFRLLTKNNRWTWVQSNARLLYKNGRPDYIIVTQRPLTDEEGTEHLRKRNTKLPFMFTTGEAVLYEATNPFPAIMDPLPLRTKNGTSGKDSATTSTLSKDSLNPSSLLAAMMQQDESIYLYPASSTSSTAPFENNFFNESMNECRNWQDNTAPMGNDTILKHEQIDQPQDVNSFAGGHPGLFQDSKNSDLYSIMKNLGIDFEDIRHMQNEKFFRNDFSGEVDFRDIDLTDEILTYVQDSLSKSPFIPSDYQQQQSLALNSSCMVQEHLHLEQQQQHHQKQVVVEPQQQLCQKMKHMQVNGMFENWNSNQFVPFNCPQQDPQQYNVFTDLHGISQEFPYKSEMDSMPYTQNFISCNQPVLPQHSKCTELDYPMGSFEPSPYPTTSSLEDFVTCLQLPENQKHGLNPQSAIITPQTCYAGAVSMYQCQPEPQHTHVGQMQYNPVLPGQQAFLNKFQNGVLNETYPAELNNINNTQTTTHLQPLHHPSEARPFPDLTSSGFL
# SR-BI DiI inh: inhibitors of SR-BI mediated HDL lipid uptake, primary screen, ldlA[mSR-BI] cells, fluorescence, single point; Scavenger receptor class B member 1 (Mus musculus), Q61009; ldlA[mSR-BI] CHO cells, DiI-HDL uptake fluorescence, 3 h; inhibition, % at 12.5 µM; actives 0.96% (n = 320,000);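 active = mean replicate inhibition of at least 70% and a set share of replicates each scoring 70 or more; inconclusive = meets just one of the two criteria; inactive = fails both criteria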;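 note: 0% = median of neutral control wells and 100% = median of positive control wells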
# GASC-1 inh: inhibitors of GASC-1 histone demethylase, primary screen, biochemical, fluorescence, DELFIA europium. Lysine-specific demethylase 4C (Homo sapiens), Q9H3R0. inhibition, % at 2.35 µM. GST-JMJD2C(1-420) H3K9me3 demethylation. actives 0.069% (n = 330,000);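 active = more than half of a compound's replicate wells show inhibition beyond 50%, single wells judged on their own value; inconclusive = some, but no more than half, of replicates pass 50% inhibition; inactive = no replicate passes 50% inhibition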;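 note: signal counts dimethyl H3K9 product captured on neutravidin plate; 0% = median of DMSO wells and 100% = 0.3 times that DMSO median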
# FXN GAA850 act: FXN promoter activators, primary screen, cell-based, luciferase luminescence, HEK293 lucGAA850; HEK293 lucGAA850 FXN promoter luciferase reporter, 24 h; percent of 10 µM SAHA response; activation, % at 6 µM; actives 0.56% (n = 360,000);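 active = activation above the average of all compounds screened plus 3 SD, cutoff fixed separately per campaign, cut at about 7.5% in these data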;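 note: 0% = DMSO wells and 100% = 10 µM SAHA wells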
# AHR act cf: AHR activators, confirmation, cell-based, luminescence, luciferase reporter, human; shares compounds with AHR activator; human cells, AHR-responsive luciferase reporter; activation, % at 9 µM; actives 87% (n = 2,300); AID 2845, 2010; in the data active = activation above about 49%;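 note: HepG2 hepatoma cells carrying a DRE-driven firefly luciferase reporter; 0% = vehicle wells and 100% = reference agonist wells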
# PXR counter: human PXR activators, counter-screen for AHR activator project, cell-based, luciferase luminescence; shares compounds with AHR activator; cell-based PXR reporter; activation, % at 11.6 µM; actives 88% (n = 2,300); AID 434939, 2010; in the data active = activation above about 11%;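 note: human hepatoma DPX-2 cells expressing full-length human PXR; 0% = DMSO and 100% = reference agonist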
# An asterisk follows results filed as active; i = inactive; ? = inconclusive; nt = no result shown. Only some compounds are listed: those with a hit (about 3.7% of all), similar ones and a draw of the others.
SMILES,SR-BI DiI-HDL act,AHR activator,SR-BI DiI inh,GASC-1 inh,FXN GAA850 act,AHR act cf,PXR counter
Cc1ccc(-c2nc3cccnc3s2)cc1NS(C)(=O)=O,-19,142*,19,-8,6,121*,37*
CCn1c2ccccc2c2cc(NC(=O)COC(=O)c3ccccc3O)ccc21,-15,34,15,0,-1,nt,nt
CC(=O)c1ccc(OC2(C)CCN(Cc3ccc(C)cc3)C2)cc1 (stereo not given),nt,nt,nt,nt,1,nt,nt
CSc1cccc(NC(=S)N(CCCN2CCCC(C)C2)Cc2cccs2)c1 (stereo not given),-5,6,5,-1,-2,nt,nt
COc1ccc(-c2ccc3oc(-c4ccsc4)c(-c4ccc(Br)nc4)c3c2)cc1,nt,102*,nt,nt,nt,97*,26*
CC(C)[C@H](NC(=O)c1ccc(C(C)(C)C)cc1)C(=O)N1CCN(Cc2ccc3c(c2)OCO3)CC1,-7,4,7,-11,0,nt,nt
COc1ccc(-n2c(SCC(=O)NCC3CCCO3)nc3c([nH]c4ccccc43)c2=O)cc1OC (stereo not given),nt,9,3,-9,1,nt,nt
O=C(Nc1ccccc1)c1ccc2snnc2c1,-1,63*,1,-5,1,nt,nt
COc1ccc(CNC(=O)c2ccc(N3CCOCC3)c([N+](=O)[O-])c2)cc1,-12,1,12,4,1,nt,nt
COc1ccc(Cl)cc1NC(=O)C(OC)c1ccccc1 (stereo not given),-27,101*,27,-4,-3,97*,47*
C=C(C)CNC(=S)NN=C1c2ccccc2-c2ccccc21,-11,92*,11,3,4,87*,55*
CC(C)Oc1cccc(C(=O)Nc2nnc([C@H]3C[C@H](O)[C@@H](CO)O3)s2)c1,nt,nt,nt,nt,0,nt,nt
Cc1cccc(NC(=S)NNC(=O)c2ccccc2OC(F)F)c1,25,116*,-25,-6,1,121*,34*
COc1ccc(-c2cc(C(=O)N3CCN(c4cccc(C)c4C)CC3)c3ccccc3n2)cc1OC,-39,32,39,-1,-1,nt,nt
COc1ccc(OC)c(NC(=O)c2ccc3c(c2)OCO3)c1,-28,112*,28,-7,1,102*,22*
CCCCCN(C(=O)CCC(=O)OCC(=O)c1cccc(OC)c1)c1c(N)n(CCCC)c(=O)[nH]c1=O,-4,0,4,59*,2,nt,nt
COc1ccc(-c2cc(=O)c3c(O)cc(O)cc3o2)cc1,-33,8,33,nt,0,nt,nt
CCOc1ncccc1C(=O)Nc1nnc(C2CC2)s1,-5,104*,5,9,0,95*,36*
CCc1ccc(/C(C)=N/NC(=O)c2c[nH]c3ccccc23)s1,-3,141*,3,7,2,115*,59*
COc1cccc(Nc2nc(C)cc(C)c2C#N)c1,-37,79*,37,nt,-1,63*,31*
O=C(/C=C\c1cccs1)N1CCN(Cc2ccc3c(c2)OCO3)CC1,-13,1,13,-11,1,nt,nt
COc1ccccc1NC(=O)c1ccc2c(c1)OCO2,-9,129*,9,-2,2,105*,28*
Cc1sc(NC(=O)c2cc(-c3ccc(Cl)cc3)nc3ccccc23)c(C(N)=O)c1C,-63,23,63,-31,2,nt,nt
O=C(/C=C/c1ccc(Cl)c([N+](=O)[O-])c1)Nc1ccc(N2CCCC2)cc1,-69,84*,69,-4,2,95*,18*
O=C(N1CCCC1)N1CCN(S(=O)(=O)c2ccccc2)CC1,nt,-1,nt,82,0,nt,nt
SMILES,SR-BI DiI-HDL act,AHR activator,SR-BI DiI inh,GASC-1 inh,FXN GAA850 act,AHR act cf,PXR counter
CCc1ccc(-c2cc(C(=O)NN3CCOCC3)c3ccccc3n2)cc1,-39,4,39,11,0,nt,nt
CCCC(=O)N1CCC1(C)C(=O)Nc1ccc2nc(C)ccc2c1 (stereo not given),nt,nt,nt,nt,1,nt,nt
COc1cc(/C=C2/N=C(c3ccccc3)OC2=O)c(F)cc1OCc1ccccc1,35,-3,-35,1,1,nt,nt
O=C(N/N=C/c1sc(N2CCOCC2)nc1-c1ccccc1)c1ccc(O)cc1,-59,95*,59,-3,5,49*,11*
NNC(=O)COc1ccc2oc3c(c2c1)CCCC3,nt,68*,nt,-1,-1,nt,nt
COc1ccc(NC(=O)CSc2nc3c([nH]c4ccccc43)c(=O)n2C)cc1,nt,20,nt,-11,-1,nt,nt
CCN1CCN(c2ccc(S(=O)(=O)N3CCCCC3)cc2NC(=O)COc2cc(C)ccc2Cl)CC1,-12,2,12,-13,-1,nt,nt
CCNC(=O)C1(C)CCCN(C(=O)c2ccc(C(F)(F)F)nc2C)C1 (stereo not given),nt,nt,nt,nt,0,nt,nt
CN1CCN(CC(=O)Nc2c(C(=O)c3ccccc3)oc3ccccc23)CC1,8,79*,-8,2,0,61*,20*
CCn1nc(NC(=O)c2ccncc2)c2cc3ccc(C)cc3nc21,-27,12,27,-4,0,nt,nt
Fc1ccccc1-c1csc(=Nc2cccnc2)n1CC1CCCO1 (stereo not given),-4,23,4,nt,2,nt,nt
O=C(CNC(=O)c1ccccc1F)N/N=C/c1cn[nH]c1-c1ccccc1,-12,140*,12,-1,1,92*,19*
CN1C2C=C3C(C#N)=C(N)C(C#N)(C#N)C(c4ccc(Br)cc4)C3C1CC2 (stereo not given),31,110*,-31,9,-4,79*,107*
COc1ccc(C(C#N)=Cc2ccc(OC)c(OC)c2)cc1,nt,nt,nt,nt,3,nt,nt
Cc1ccc2c(C(=O)CNc3nncs3)c(C)[nH]c2c1,-32,106*,32,1,1,36,17*
COc1ccccc1NC(=O)c1ccc2c(c1)nnn2C,-20,95*,20,4,3,74*,nt
CCCCC(CC)CNC(=O)c1[nH]c(C)c(C(C)=O)c1C (stereo not given),-32,27,32,-10,0,nt,nt
COc1cccc(C2=NOC(C(=O)Nc3cccnc3Cl)C2)c1 (stereo not given),17,-4,-17,-6,2,nt,nt
CC1CC(C)CN(C(=O)c2nn(C)c3c2CSc2ccccc2-3)C1 (stereo not given),-17,14,17,57,-1,nt,nt
Cc1cc(C)cc(NC(=S)Nc2ccccn2)c1,-17,91*,17,-2,1,112*,27*
COc1cc(CSC)nc(-c2ccccc2)n1,13,-1,-13,5,2,nt,nt
